Granule exo inh = lytic granule exocytosis inhibition. TALL-104 LAMP-1 surface exposure, flow cytometry; cells stimulated with thapsigargin and PMA. inhibition, % at 10 µM. hit rate 0.66% among 360,000. AID 651702;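 active means inhibition above about 55%, limit read from the data; inconclusive means no clear call, values can overlap the other calls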
EBI2 block = antagonists of human EBI2 receptor. EBI2 beta-arrestin recruitment, luminescence, 7a,25-OHC stimulated. inhibition, % at 5 µM. hit rate 0.81% among 360,000. AID 651636; in the data active means inhibition above about 38%;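 further: enzyme fragment complementation signal reports receptor beta-arrestin coupling in cells; 0% = agonist plus DMSO wells and 100% = wells without agonist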
MC4R antagonist = human MC4R antagonism in cAMP assay | P32245 | inhibition, % at 6.5 µM | MC4R-expressing cells, MTII-stimulated cAMP, LANCE TR-FRET | hit rate 0.48% among 360,000;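 active means inhibition above its plate's cutoff, the mean of tested wells on that plate plus 3 SD, cut at about 29% in these data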;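 further: 0% = Melanotan II alone and 100% = Melanotan II plus saturating MCL0020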
Target sequence (P32245 whole entry, looked up): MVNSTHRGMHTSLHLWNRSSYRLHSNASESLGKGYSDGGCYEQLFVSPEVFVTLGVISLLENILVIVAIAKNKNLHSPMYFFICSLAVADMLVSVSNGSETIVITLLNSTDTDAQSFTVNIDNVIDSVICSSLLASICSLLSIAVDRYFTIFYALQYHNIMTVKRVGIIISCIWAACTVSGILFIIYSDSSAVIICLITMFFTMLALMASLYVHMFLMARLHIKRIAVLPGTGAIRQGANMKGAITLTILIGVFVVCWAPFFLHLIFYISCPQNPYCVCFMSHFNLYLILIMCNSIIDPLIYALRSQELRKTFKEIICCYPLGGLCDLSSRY
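Assay system: U2OS-MC4R stable cell line; Also added: Melanotan II; Technique: Eu-cAMP/anti-cAMP TR-FRET, emission 671 nm; Times: 30-min compound, 1-h challenge, 1-h detection, room temperature.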
Myeloid diff 2 = compounds promoting myeloid differentiation; ER-HoxA9 myeloid progenitors, lysozyme-GFP differentiation, flow cytometry; calls only at 10 µM; hit rate 1% among 360,000; AID 624256;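 active means normalized GFP-positive differentiation at or above the plate's own cutoff, the solvent-only control mean plus 3 SD; inconclusive means no clear call, values can overlap the other calls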;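 further: cells exposed to compound for four days before flow analysis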
MC4R ag barr = activates human MC4R beta-arrestin recruitment. P32245. U2OS MC4R beta-arrestin complementation, luminescence; percent of melanotan II response, DMSO zero. AID 540308. activation, % at 8.9 µM. hit rate 0.98% among 360,000;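 active means activation above a per-plate cutoff, the mean activation of sample wells on that plate plus 3 SD, cut at about 8% in these data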
Starred values were filed as active, the others as inactive; i = inactive; ? = inconclusive; nt = not tested or not shown; + = active, no number. Compounds with a hit are over-represented: about 3.7% of the library has one in this group of screens.

SMILES	Granule exo inh	EBI2 block	MC4R antagonist	Myeloid diff 2	MC4R ag barr
CCOc1ccccc1-n1c(SCC(N)=O)nnc1-c1cccnc1	-0.3	-15.8	13.5	i	1.0
COc1ccccc1C(CNC(=O)c1cc(C)nc2ccccc12)N(C)C (stereo not drawn)	-1.3	-7.8	-0.7	nt	0.6
COc1ccc(-n2nnnc2SCC(=O)c2cccc(OC)c2)cc1	0.5	-0.2	19.6	i	1.3
COc1ccc(OC)c(C(=O)CSc2nccc(-c3ccc(Br)cc3)n2)c1	2.0	25.0	-2.7	i	2.7
Cc1cc(/C=C2\NC(=S)N(C)C2=O)ccc1N1CCCC1	-0.7	6.8	2.3	+	-2.1
O=C(c1cc(-c2cccc(Cl)c2)on1)N1CCc2ccccc2C1	-3.0	2.2	-2.7	+	0.8
C=CCn1c(SCC(=O)c2cccs2)nc2sc(C)c(C)c2c1=O	-0.2	6.0	-0.1	+	7.2
NC(=O)C1CCN(c2nc(-c3ccc(F)cc3)cs2)CC1	6.0	-2.3	3.6	+	-1.0
Cc1cccc(C)c1OCC(=O)Nc1ccccc1N1CCCCC1	-1.2	26.4	5.7	i	0.0
CN(Cc1ccccc1)C(=O)Cn1nnc(-c2ccccc2)c1COc1ccccc1	-2.8	6.8	6.9	i	0.2
CCOc1ccc(N2C(=O)/C(=C/c3cccs3)N(CC(=O)OC)C2=S)cc1	2.3	3.8	3.9	i	20.0*
Cc1ccc2nc(/C(C#N)=C/c3ccc(-c4cccc([N+](=O)[O-])c4)o3)[nH]c2c1	0.5	8.1	6.6	+	-1.0
NC(=O)c1ccsc1NC(=O)COC(=O)Cc1ccccc1[N+](=O)[O-]	0.7	-14.9	5.0	i	1.4
O=C(CSc1nnc(Cc2ccccc2)n1-c1cccc(Cl)c1)N1CCOCC1	-1.8	10.0	6.6	i	-2.1
CCOCc1cc(CN2CCC(CCC(=O)NC3CC3)CC2)ccc1OC	-3.9	-8.5	-6.3	i	-1.1
O=S(=O)(N=C1C=CC(=NS(=O)(=O)c2ccccc2)c2ccccc21)c1ccccc1	24.1	-16.4	14.8	+	0.4
COCCNc1nc(NCCNC(C)=O)c2sc(-c3ccccc3)cc2n1	-1.5	-4.1	3.0	i	-2.4
CCN1CCc2c(sc(NC(=O)c3ccc(S(=O)(=O)N4CCOCC4)cc3)c2C(N)=O)C1	-0.2	-1.9	5.8	i	-0.9
COc1ccccc1-n1c(=O)c2c3c(sc2n2c(=S)[nH]nc12)CCC3	6.5	1.4	5.4	i	-0.3
COc1ccc(C#Cc2c(-c3ccsc3)oc3ccc(N4CCOCC4)cc23)cc1	1.2	7.0	-0.7	i	0.2
COc1ccc(C2CC(c3ccncc3)=NN2c2ccc(S(N)(=O)=O)cc2)cc1 (stereo not drawn)	-3.7	5.7	5.9	+	0.9
Cc1nc(Nc2cccc(F)c2)c2oc3ccccc3c2n1	?	-0.5	5.3	+	0.9
C/C(CC(=O)Nc1ccccn1)=N\NC(=O)c1cccc(C)c1	-0.5	-7.2	33.6*	i	1.2
CC(C)(C)c1ccc(S(=O)(=O)NC(=O)C2(C)CCN2C(=O)Cc2ccc(-c3ccccc3)cc2)cc1 (stereo not drawn)	-4.5	0.9	2.7	i	-0.7
C[C@@H](CN1CCC[C@H]1CN1C(N)=NC[C@@H]1Cc1ccccc1)N1C[C@@H](Cc2ccccc2)N(CCc2ccc(Cl)c(Cl)c2)C1=N	-2.1	6.5	32.7*	i	1.7
CC(C)N1CCC(NC(=O)Nc2ccc3c(c2)OCO3)CC1	-1.5	-1.7	5.0	i	-2.4
Cc1ccc(NC2CCCN(C(=O)CSc3ccccn3)C2)cc1C (stereo not drawn)	-10.8	-4.4	0.0	i	-0.3
Cc1ccc(N(C(=O)C(F)(F)F)C(C(=O)NC2CCCCC2)c2cccs2)cc1 (stereo not drawn)	-0.2	9.8	11.2	i	14.8*
Cc1onc(-c2ccccc2Cl)c1C(=O)N(Cc1nc(-c2ccccc2)no1)C1CCCCC1	-0.7	19.2	10.1	+	-1.0
COc1ccc(S(=O)(=O)N2c3ccc(F)cc3CCC2C)cc1 (stereo not drawn)	17.7	-0.1	-12.6	nt	-0.5

Assay outcomes as filed in PubChem BioAssay.
